ChEMBL document CHEMBL4616673 (J Med Chem, 2020)
Values after ≈ are worked out from the molar mass of the structure shown. Values joined by “and” are separate entries in the source; they are usually repeats but may differ in a detail not shown here. Equal values may be shown once. Active and inactive are the calls of the source. The rule behind the calls is not given here.

Key:
Raji [1] = test: Antitumor activity against human Raji cells xenografted in NOD-SCID nude mouse assessed as tumor growth inhibition at 30 mg/kg/day, po administered 6 days a week for 3 weeks relative to control; assay type: functional; details: read-out: TGI
Outline: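 Nude mice given 1 × 10^7 Raji cells s.c. in serum-free medium plus basement membrane matrix. Randomized at 100–200 mm3 tumour volume (n = 6 per group). Oral dosing 6 days/week for 3 weeks. Vehicles: 30 mg/kg/d in 5% NMP/95% PEG400, 10 mg/kg/d in 30% PEG300/70% saline. Volume = ab²/2 every 3 days. TGI from treated vs control volume change, initial to final day.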

Raji [2] = test: Induction of mitochondrial membrane potential loss in human Raji cells measured after 48 hrs by TMRM staining based fluorescence assay; assay type: functional, cell-based
Outline: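 Raji cells treated 48 h (CCCP as positive control), washed in PBS. Incubated with TMRM at 100 nM final for 15 min at 37 °C, fluorescence read at ex 510/em 580 nm. Mean ± SD.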

Raji [3] = test: Induction of apoptosis in human Raji cells assessed as necrotic cells at 0.031 uM measured after 48 hrs by Annexin V-FITC staining based flow cytometry (reference value: 0.21 %); assay type: functional
Raji [4] = test: Induction of apoptosis in human Raji cells assessed as early apoptotic cells at 0.125 uM measured after 48 hrs by Annexin V-FITC staining based flow cytometry (reference value: 1 %); assay type: functional
[5] = Acute toxicity in BALB/c mouse assessed as effect on liver at 800 mg/kg, po measured on day 14 by H and E staining based light microscopic analysis; assay type: organism-based; details: in vivo
Outline: (§1)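 Female and male BALB/c mice, 6-8 weeks old, dosed orally within 24 h at up to 400 mg/kg (free compound) or 800 mg/kg (nanocrystal). At the end of treatment, heart, liver, spleen, lung and kidney were sectioned, stained with H&E and imaged by light microscopy.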

K562 = test: Antiproliferative activity against human K562 cells assessed as reduction in cell viability measured after 48 hrs by MTT assay; assay type: functional, cell-based; details: Homo sapiens, K562, 48 h
[6] = Oral bioavailability in Sprague-Dawley rat at 25 mg/kg administered via gavage by LC-MS analysis; assay type: ADME, organism-based; details: in vivo
Outline: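 Male Sprague-Dawley rats, fasted overnight, jugular vein catheter for serial blood sampling. Single dose of 25 mg/kg by oral gavage or 5 mg/kg by tail-vein injection. Blood drawn at set times and spun at once for plasma, plasma drug by LC-MS. Parameters given as mean, n = 6.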

[7] = Toxicity in NOD-SCID nude mouse xenografted with human Raji cells assessed as death at 40 to 80 mg/kg/day, po administered 6 days a week for 3 weeks; assay type: organism-based; details: in vivo
Outline: (§2)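 Mice, 6-7 weeks old, injected s.c. with 1×10^7 Raji cells in serum-free medium plus basement membrane matrix. At 100–200 mm3 tumours, randomised (n=6). Oral dosing 6 days/week for 3 weeks: 30 mg/kg/d free compound suspended in 5% NMP/95% PEG400, or 40 or 80 mg/kg/d nanocrystal. Body weight and tumour volume measured every 3 days.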

[8] = Acute toxicity in BALB/c mouse assessed as effect on blood LDH level at 800 mg/kg, po measured on day 14; assay type: organism-based; details: in vivo
Outline: (§3)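 BALB/c mice, female and male, 6-8 weeks old, given oral doses within 24 h, up to 400 mg/kg (free compound) or 800 mg/kg (nanocrystal formulation). Watched for body weight loss, diarrhea, anorexia, skin ulcer and toxic death. Serum biochemistry panel was run at the end of treatment.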

[9] = Toxicity in NOD-SCID nude mouse xenografted with human Raji cells assessed as effect on body weight at 30 mg/kg/day, po administered 6 days a week for 3 weeks and measured every 3 days; assay type: organism-based; details: in vivo; outline: as §2
Raji [10] = test: Antiproliferative activity against human Raji cells assessed as inhibition of cell proliferation at 0.02 to 0.156 uM measured after 48 hrs in presence of uridine by MTT assay; assay type: functional, cell-based
Outline: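 Raji cells treated with or without 500 μM uridine, viability by MTT. Cells seeded at 2-10 × 10^3 per well, treated 24 h later for 48 h. MTT (5 mg/mL) for 2-4 h, product dissolved overnight in 20% acidified SDS, absorbance at 570 nm. Mean ± SD.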

[11] = Acute toxicity in BALB/c mouse assessed as effect on kidney at 800 mg/kg, po measured on day 14 by H and E staining based light microscopic analysis; assay type: organism-based; details: in vivo; outline: as §1
[12] = Acute toxicity in BALB/c mouse assessed as effect on blood ALB level at 400 mg/kg, po measured on day 14; assay type: organism-based; details: in vivo; outline: as §3
[13] = Acute toxicity in BALB/c mouse assessed as effect on blood HDL level at 800 mg/kg, po measured on day 14; assay type: organism-based; details: in vivo; outline: as §3
[14] = Acute toxicity in BALB/c mouse assessed as effect on heart at 400 mg/kg, po measured on day 14 by H and E staining based light microscopic analysis; assay type: organism-based; details: in vivo; outline: as §1
Raji [15] = test: Cell cycle arrest in human Raji cells assessed as accumulation at S phase at 0.125 uM measured after 24 hrs by propidium iodide/RNase staining based flow cytometry (reference value: 52%); assay type: functional
HeLa = test: Antiproliferative activity against human HeLa cells assessed as reduction in cell viability measured after 48 hrs by MTT assay; assay type: functional, cell-based; details: Homo sapiens, HeLa, 48 h
[16] = Half life in rat liver microsomes at 1 uM in presence of NADPH by LC-MS analysis; assay type: ADME, Microsome
Outline: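 Compound at 1 μM with 0.5 mg/mL human, rat or mouse liver microsomes and 1 mM NADPH. Stopped with acetonitrile at 0, 5, 15, 30, 45, 60 and 90 min, centrifuged. Supernatant analysed by LC-MS/MS.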

[17] = Acute toxicity in BALB/c mouse assessed as effect on blood ALB level at 800 mg/kg, po measured on day 14; assay type: organism-based; details: in vivo; outline: as §3
[18] = Acute toxicity in BALB/c mouse assessed as effect on lung at 400 mg/kg, po measured on day 14 by H and E staining based light microscopic analysis; assay type: organism-based; details: in vivo; outline: as §1
[19] = Acute toxicity in BALB/c mouse assessed as effect on blood CHO1 level at 800 mg/kg, po measured on day 14; assay type: organism-based; details: in vivo; outline: as §3
[20] = Acute toxicity in BALB/c mouse assessed as effect on blood CHO1 level at 400 mg/kg, po measured on day 14; assay type: organism-based; details: in vivo; outline: as §3
Raji [21] = test: Induction of apoptosis in human Raji cells assessed as early apoptotic cells at 0.031 uM measured after 48 hrs by Annexin V-FITC staining based flow cytometry (reference value: 1 %); assay type: functional
[22] = Acute toxicity in BALB/c mouse assessed as effect on blood CREA level at 800 mg/kg, po measured on day 14; assay type: organism-based; details: in vivo; outline: as §3
[23] = Solubility of the compound in PBS; assay type: physicochemical
Raji [24] = test: Induction of apoptosis in human Raji cells assessed as live cells at 0.125 uM measured after 48 hrs by Annexin V-FITC staining based flow cytometry (reference value: 98.09 %); assay type: functional

O=C1c2ccccc2C(=O)c2c1nnn2-c1cc(F)c(-c2ccccc2F)c(F)c1
inhibition in vivo at 30 mg/kg/day (Raji [1]): 42%
Activity (Raji [2]): Dose-dependent effect
Activity (Raji [3]): 0.37%
Activity (Raji [4]): 4.1%
Activity [5]: Non-Toxic
IC50 (K562): 110 nM
F [6]: 9.66% and 25.16%
Activity [7]: Non-Toxic
Activity [8]: Non-Toxic
Activity [9]: Non-Toxic
inhibition (Raji [10]): inactive
Activity [11]: Non-Toxic
Activity [12]: Non-Toxic
Activity [13]: Non-Toxic
Activity [14]: Non-Toxic
Activity (Raji [15]): 86.31%
IC50 (HeLa): > 10000 nM
t1/2 [16]: 19.8 min and 54 min
Activity [17]: Non-Toxic
Activity [18]: Non-Toxic
Activity [19]: Non-Toxic
Activity [20]: Non-Toxic
Activity (Raji [21]): 3.09%
Activity [22]: Non-Toxic
solubility [23]: 33.8 µg/mL (≈ 83.4 µM)
Activity (Raji [24]): 89.46%
